According to ChEMBL document CHEMBL1122078, “Inhibitors of blood platelet aggregation. Activity of some 1H-benz[de]isoquinolinecarboximidamides on the in vivo blood platelet aggregation induced by collagen” (J Med Chem, 1982):
In brackets after ≈: the same amount, converted by molar mass. Several values for one entry are separate records, joined by “and”; a condition that tells them apart may be missing. Identical values can stand only once.

What was measured:
[1] = test system: Rattus norvegicus; assay: (§1) Compound was tested in the rat after peroral administration for its ability to inhibit the in vivo blood platelet aggregation induced by collagen; assay type: functional
Method in brief: (§2)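 Oral dosing of male Wistar rats at 0.2 mmol/kg/day for 5 days, alongside a placebo group. On day 5 under pentobarbitone anesthesia, collagen was infused via a cannula in the right common carotid artery. EDTA blood samples were taken 60 and 90 s after the start of infusion, and platelets were counted by Coulter counter. Value is the increase in circulating platelets relative to placebo, at 60 s unless stated.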

[2] = Aqueous solubility at room temperature; assay type: physicochemical; settings: water; read-out: S
Method in brief: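 Solubility in water, given in mg/mL, determined at room temperature.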

[3] = test system: Rattus norvegicus; assay: In vivo inhibition of blood platelet aggregation induced by collagen, intraperitoneal administration; assay type: functional
Method in brief: (§3)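 Male Wistar rats dosed ip at 0.2 mmol/kg/day for 5 days, with a placebo group run in parallel. On day 5 rats were anesthetized with pentobarbitone (40-50 mg/kg ip) and collagen was infused through a cannula in the right common carotid. Blood was taken into EDTA at 60 and 90 s. Platelets were Coulter-counted after thrombo-oil separation. Read-out: rise in circulating platelets versus placebo, at 60 s unless noted.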

[4] = test system: Rattus norvegicus; assay: Compound was tested in the rat after peroral administration for its ability to inhibit the in vivo blood platelet aggregation induced by collagen; Only at 90s after collagen administration; assay type: organism-based; settings: po; method in brief: as §2
[5] = test system: Rattus norvegicus; assay: as §1; assay type: ADME, organism-based; settings: po; method in brief: as §2
[6] = test system: Rattus norvegicus; assay: (§4) Compound was tested in the rat after intraperitoneal administration for its ability to inhibit the in vivo blood platelet aggregation induced by collagen; Not determined because of toxicity; assay type: organism-based; settings: ip; method in brief: as §3
[7] = test system: Rattus norvegicus; assay: as §4; assay type: functional, organism-based; method in brief: as §3
[8] = test system: Rattus norvegicus; assay: Compound was tested in the rat after peroral administration for its ability to inhibit the in vivo blood platelet aggregation induced by collagen,; assay type: organism-based; settings: po; method in brief: as §2
[9] = test system: Rattus norvegicus; assay: Compound was tested in the rat after intraperitoneal administration for its ability to inhibit the in vivo blood platelet aggregation induced by collagen; assay type: ADME, organism-based; settings: po, in the assay text read “oral” for “intraperitoneal”

solubility [2] | SMILES | Increase [3] | further results
4000 µg/mL | CN(C)c1ccc(NC(=N)N2Cc3cccc4c3C(CCC4)C2)cc1.Cl (stereo not given) | – | Increase [1]: 4%
< 4000 µg/mL | N=C(Nc1ccc(Cl)cc1)N1Cc2cccc3c2C(CCC3)C1 (stereo not given) | – | Increase [1]: 7%
10000 µg/mL | Cl.N/N=C(/N)N1Cc2cccc3cccc(c23)C1 | – | –
5000 µg/mL | COc1ccc2c3c1CCCC3CN(C(=N)NO)C2.Cl (stereo not given) | 70% | Increase [4]: 8%
< 3000 µg/mL | COc1ccc(NC(=N)N2Cc3cccc4c3C(CCC4)C2)cc1 (stereo not given) | – | Increase [5]: 7%; Increase [6]: Toxic
> 50000 µg/mL | COc1cc2c3c(c1OC)CCCC3CN(C(=N)NO)C2.Cl (stereo not given) | – | –
– | N/C(=N\c1ccc([N+](=O)[O-])cc1)N1Cc2cccc3c2C(CCC3)C1 (stereo not given) | – | Increase [7]: Toxic; Increase [8]: -7%
< 3000 µg/mL | N=C(Nc1ccccc1)N1Cc2cccc3c2C(CCC3)C1 (stereo not given) | -11% | –
< 5000 µg/mL | N/C(=N\c1ccc(N)cc1)N1Cc2cccc3c2C(CCC3)C1 (stereo not given) | – | Increase [5]: 8%; Increase [6]: Toxic
25000 µg/mL | CN(C)/N=C(/N)N1Cc2cccc3cccc(c23)C1.Cl | – | Increase [1]: -2%
4000 µg/mL | Cl.N/C(=N\O)N1Cc2cccc3cccc(c23)C1 | 36% and 23% | –
< 3000 µg/mL | N=C(Nc1ccc(S(N)(=O)=O)cc1)N1Cc2cccc3c2C(CCC3)C1 (stereo not given) | – | Increase [1]: 3%
17000 µg/mL | COc1ccc2c3c1CCCC3CN(C(=N)N)C2.Cl (stereo not given) | – | –
20000 µg/mL (≈ 82.2 mM) | C/N=C(\NC)N1Cc2cccc3c2C(CCC3)C1 (stereo not given) | 2% | –
< 3000 µg/mL | N#CNC(=N)N1Cc2cccc3c2C(CCC3)C1 (stereo not given) | 1% | –
10000 µg/mL | Cl.N=C(N)N1Cc2cccc3cccc(c23)C1 | 38% and 28% | –
< 3000 µg/mL | Cl.N=C(Nc1ccc(C(N)=O)cc1)N1Cc2cccc3c2C(CCC3)C1 (stereo not given) | – | Increase [1]: 7%

solubility [2] | SMILES | Increase [3] | further results
60000 µg/mL | Cl.N=C(N)N1Cc2cccc3c2C(CCC3)C1 (stereo not given) | – | –
– | CC(C)=N/N=C(\N)N1Cc2cccc3c2C(CCC3)C1.Cl (stereo not given) | – | Increase [7]: Toxic; Increase [8]: 0%
25000 µg/mL (≈ 104 mM) | C/N=C(/NC)N1Cc2cccc3cccc(c23)C1 | 1% | –
12000 µg/mL | Cl.N/C(=N\O)N1Cc2cccc3c2C(CCC3)C1 (stereo not given) | 42% and 23% | –
16000 µg/mL | Cc1ccc2c3c1CCCC3CN(C(=N)N)C2.Cl (stereo not given) | – | Increase [9]: 16%; Increase [6]: Toxic
2500 µg/mL | Cl.N=C(N)N1Cc2cccc3c(Cl)ccc(c23)C1 | – | Increase [6]: Toxic
< 3000 µg/mL | Br.N/C(=N\c1ccc(C(=O)O)cc1)N1Cc2cccc3c2C(CCC3)C1 (stereo not given) | – | Increase [1]: 2%
3000 µg/mL | Cl.N/C(=N\O)N1Cc2cccc3c(Cl)ccc(c23)C1 | 44% and 18% | –
60000 µg/mL | Cl.N/N=C(/N)N1Cc2cccc3c2C(CCC3)C1 (stereo not given) | – | –
18000 µg/mL | Cc1ccc2c3c1CCCC3CN(C(=N)NO)C2.Cl (stereo not given) | 45% | –
< 3000 µg/mL | C/N=C(\N)N1Cc2cccc3c2C(CCC3)C1 (stereo not given) | – | Increase [1]: 30% and 12%
18000 µg/mL | COc1cc2c3c(cccc3c1)CN(C(=N)NO)C2.Cl | – | Increase [1]: -5%
5000 µg/mL | Cc1ccc2c3c(cccc13)CN(C(=N)NO)C2.Cl | 16% and 14% | –
60000 µg/mL | Cl.Cl.N/C(=N\c1ccc(N)cc1)N1Cc2cccc3cccc(c23)C1 | – | Increase [1]: 8%
< 5000 µg/mL | COc1ccc(NC(=N)N2Cc3cccc4cccc(c34)C2)cc1 | -2% | –
35000 µg/mL | CC(=O)NC(=N)N1Cc2cccc3cccc(c23)C1.Cl | 17% | –
